Tested on: Mus musculus
Test: Anticonvulsant activity against pentylenetetrazole-induced convulsions, after 1 hour of peroral administration in mouse at a dose of 9.4 mg/kg
Format: functional
Conditions: route oral
In short: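 Compounds were dosed as bases suspended in arabic gum at 10 mL/kg orally, after an overnight fast, with vehicle controls. Protection meant no bilateral forepaw clonic seizures or head twitches (tryptamine), or no tonic hind-limb extension (the other two). ED50 is the dose protecting 50%, by probit analysis.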

O=C(CCCN1CCC(O)(c2ccc(Cl)cc2)CC1)c1ccc(F)cc1 [HALOPERIDOL] showed an inhibition in vivo at 9.4 mg/kg of 0%.
